ChEMBL document CHEMBL4257532, “Synthesis and antitumoral activity of novel analogues monastrol-fatty acids against glioma cells” (Medchemcomm, 2018)
Active and inactive are the calls of the source. No cut-off for these calls is given here.

Key:
[1] = system: C6; test: Cytotoxicity against rat C6 cells assessed as reduction in cell viability at 10 uM after 48 hrs by MTT assay; format: functional, cell-based
Outline: (§1)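 C6 rat glioma cells in DMEM/10% FBS at 37 °C, 5% CO2. Seeded at 1 × 10^4 cells/well and exposed 48 h to 5–50 μM in DMSO, with a 1% DMSO vehicle control. MTT added at 0.5 mg/mL final for 60 min at 37 °C. Formazan dissolved in DMSO and read at 492 nm. Viability expressed as % of control. IC50 by linear regression of % inhibition against log concentration.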

[2] = system: C6; test: Cytotoxicity against rat C6 cells assessed as reduction in cell viability after 48 hrs by MTT assay; format: functional, cell-based; settings: for IC50: C6, 48 h; outline: as §1
[3] = system: C6; test: Antiproliferative activity against rat C6 cells at 5 to 50 uM after 48 hrs by Neubauer chamber method; format: functional, cell-based
Outline: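 C6 rat glioma cells (ATCC) grown in DMEM/10% FBS with penicillin/streptomycin and Fungizone at 37 °C, 5% CO2. Plated at 5 × 10^3 cells/well and treated 48 h with 5, 10, 25 or 50 μM, dissolved in DMSO. Vehicle control was 1% DMSO. Cells then trypsinized and aliquots counted in a Neubauer chamber. ANOVA with Tukey post-test versus control.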

[4] = system: C6; test: Cytotoxicity against rat C6 cells assessed as reduction in cell viability at 5 uM after 48 hrs by MTT assay relative to control; format: functional; outline: as §1
[5] = system: C6; test: Potency index, ratio of monastrol-palmitic acid IC50 to compound IC50 for cytotoxicity against rat C6 cells; format: functional

SMILES	Activity [1]	IC50 [2] [µM]	Activity [3]	Activity [4]	Ratio IC50 [5]	Activity [2]
CCCCCCCC/C=C\CCCCCCCC1=C(C(=O)OC)C(c2cccc(O)c2)NC(=O)N1 (stereo not drawn)	Active	166	Active	–	–	–
CCCCCCCCCCCCCCCCCC1=C(C(=O)OC)C(c2cccc(O)c2)NC(=S)N1 (stereo not drawn)	–	6.85	Active	50%	2.5	Dose-dependent effect
CCCCCCCCCCCCCCCC1=C(C(=O)OC)C(c2cccc(O)c2)NC(=S)N1 (stereo not drawn)	–	5.11	Active	50%	2.5	Dose-dependent effect
CCCCCCCC/C=C\CCCCCCCC1=C(C(=O)OC)C(c2cccc(O)c2)NC(=S)N1 (stereo not drawn)	–	38.4	Active	–	–	–
CCOC(=O)C1=C(C)NC(=S)NC1c1cccc(O)c1 (stereo not drawn) [MONASTROL]	–	87.8	Active	–	–	–
CCCCCCCCCCCCCCCC1=C(C(=O)OC)C(c2cccc(O)c2)NC(=O)N1 (stereo not drawn)	–	79.4	Active	Active	–	–
CCCCCCCCCCCCCCCCCC1=C(C(=O)OC)C(c2cccc(O)c2)NC(=O)N1 (stereo not drawn)	–	21.8	Active	Active	–	–
